The values below come from ChEMBL document CHEMBL1125291, “New 8-(trifluoromethyl)-substituted quinolones. The benefits of the 8-fluoro group with reduced phototoxic risk” (1992).

In brackets after ≈: the same amount, converted by molar mass.

The species named for assay [1] is Mus musculus. In words: Days of the first positive reaction in […] mice. The assay is classed as functional. An outline of the steps:
(§1)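 Phototoxic skin reaction test in depilated female CD-1 mice. A single oral dose (gavage) or subcutaneous dose was given, followed 1 h later by 3 h of UVA exposure (320–400 nm). The regimen was repeated for up to 4 consecutive days, with initial doses of 30, 100 and 300 mg/kg. PTD50 was derived by the probit method. The first day of positive reaction and the no-effect dose were taken from the raw data.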

In assay [2] the test system is Streptococcus pyogenes. Nature of the assay: Minimum inhibitory concentration (MIC) against gram positive bacteria Streptococcus pyogenes C-203. It counts as functional. The note with it: Streptococcus pyogenes; read-out: MIC. An outline of the steps: (§2)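 MICs were determined by standard broth microtitration against 11 Gram-positive and Gram-negative organisms, in µg/mL. Values come from duplicate or triplicate experiments and are accurate to ±50%.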

The subject of assay [3] is Streptococcus pyogenes. Nature of the assay: In vivo efficacy (s.c.) against Streptococcus pyogenes C-203 in mouse protection test. Particulars: Streptococcus pyogenes, sc; read-out: PD50. The assay is classed as functional. The method in brief:
(§3)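 Acute lethal systemic infections in female Charles River CD-1 mice. A single dose was given at challenge, orally by gavage or by subcutaneous injection. PD50 (median protective dose, mg/kg) was determined.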

Assay [4] concerns Escherichia coli. Nature of the assay: In vivo efficacy in mouse protection test in Escherichia coli Vogel dose administered orally by gavage. It counts as functional. The note with it: Escherichia coli, po; read-out: PD50. An outline of the steps: as §3
The subject of assay [5] is Streptococcus pyogenes. In words: In vivo efficacy (orally) against Streptococcus pyogenes C-203 in mouse protection test. The assay is classed as functional. Particulars: Streptococcus pyogenes, po; read-out: PD50. An outline of the steps:
as §3

Another assay concerns Enterobacter cloacae. In words: Minimum inhibitory concentration (MIC) against gram negative bacteria Enterobacter cloacae MA-2646. The assay is classed as functional.
Assay [6] deals with Escherichia coli. In words: In vivo efficacy in mouse protection test in Escherichia coli Vogel administered by subcutaneous injection. Particulars: Escherichia coli, sc; read-out: PD50. The assay is classed as functional. The method in brief: as §3
Assay [7] in a line: Minimum inhibitory concentration (MIC) against gram negative bacteria Prot. rettgeri M-1771. The assay is classed as functional, Providencia rettgeri. The note with it: Providencia rettgeri; read-out: MIC. An outline of the steps:
as §2

For the next assay, the system named is Enterococcus faecalis. Nature of the assay: Minimum inhibitory concentration (MIC) against gram positive bacteria Streptococcus faecalis MGH-2. Particulars: Enterococcus faecalis; read-out: MIC. The assay is classed as functional. The method in brief:
as §2

The test system of assay [8] is Pseudomonas aeruginosa. Nature of the assay: Minimum inhibitory concentration (MIC) against gram negative bacteria Pseudomonas aeruginosa UI-18. It counts as functional. The note with it: Pseudomonas aeruginosa; read-out: MIC. The method in brief: as §2
In assay [9] the test system is Mus musculus. In words: Maximum tolerance dose was measured for phototoxic skin reaction by po administration. It counts as functional.
Assay [10] is filed under the species Mus musculus. In words: Number of mice which show positive phototoxic reaction. The assay is classed as functional. An outline of the steps: as §1
Assay [11] is filed under the species Mus musculus. In words: Dose which has no effect to induce phototoxic reaction in 50% of mice by probit method. It counts as functional.
Another assay relates to Klebsiella pneumoniae. In words: Minimum inhibitory concentration (MIC) against gram negative bacteria Klebsiella pneumoniae MGH-2. The note with it: Klebsiella pneumoniae; read-out: MIC. It counts as functional. An outline of the steps:
as §2

Assay [12] is filed under the species Mus musculus. Nature of the assay: Dose required to induce phototoxic reaction in 50% of mice by probit method at different dosage forms. The assay is classed as functional.
The test system of assay [13] is Staphylococcus aureus. In words: Minimum inhibitory concentration (MIC) against gram positive bacteria Staphylococcus aureus H-228. Particulars: Staphylococcus aureus; read-out: MIC. The assay is classed as functional. An outline of the steps:
as §2

The test system of assay [14] is Escherichia coli. Nature of the assay: Minimum inhibitory concentration (MIC) against gram negative bacteria Escherichia coli Vogel. The assay is classed as functional. The note with it: Escherichia coli; read-out: MIC. An outline of the steps: as §2
For assay [15], the system named is Staphylococcus aureus. In words: Minimum inhibitory concentration (MIC) against gram positive bacteria Staphylococcus aureus UC-76. It counts as functional. The note with it: Staphylococcus aureus; read-out: MIC. The method in brief: as §2
Assay [16] relates to Streptococcus pneumoniae. In words: Minimum inhibitory concentration (MIC) against gram positive bacteria Streptococcus pneumoniae SV-1. It counts as functional. The note with it: Streptococcus pneumoniae; read-out: MIC. An outline of the steps: as §2
Assay [17] has as its system Escherichia coli. In words: Minimum inhibitory concentration (MIC) against gram negative bacteria Escherichia coli H-560. It counts as functional. Particulars: Escherichia coli; read-out: MIC. An outline of the steps:
as §2

The subject of assay [18] is Pseudomonas aeruginosa. In words: In vivo efficacy (orally) against Pseudomonas aeruginosa in mouse protection test. The assay is classed as functional. The note with it: Pseudomonas aeruginosa, po; read-out: PD50. The method in brief: as §3
Assay [19] deals with Streptococcus pneumoniae. Nature of the assay: In vivo efficacy (s.c.) against Streptococcus pneumoniae SV-1 in mouse protection test. The assay is classed as functional. The note with it: Streptococcus pneumoniae, sc; read-out: PD50. An outline of the steps: as §3
For assay [20], the system named is Streptococcus pneumoniae. Nature of the assay: In vivo efficacy (orally) against Streptococcus pneumoniae SV-1 in mouse protection test. It counts as functional. The note with it: Streptococcus pneumoniae, po; read-out: PD50. An outline of the steps:
as §3

Assay [21] deals with Pseudomonas aeruginosa. In words: In vivo efficacy (s.c.) against Pseudomonas aeruginosa in mouse protection test. The assay is classed as functional. The note with it: Pseudomonas aeruginosa, sc; read-out: PD50. The method in brief:
as §3

The species entered for assay [22] is Mus musculus. Nature of the assay: Number of mice which show positive phototoxic reaction in 5 mice. The assay is classed as functional.

In the case of `NC1CCCN(c2c(F)cc3c(=O)c(C(=O)O)cn(C4CC4)c3c2F)C1` (configuration not stated), the “Day of first positve reaction” value in the assay listed under Mus musculus [1] is listed as 0. In addition, the MIC in the assay with Streptococcus pyogenes [2] came out at 0.1 µg/mL (≈ 0.275 µM); against Enterobacter cloacae, 0.2 µg/mL (≈ 0.55 µM); in assay [7], 0.2 µg/mL (≈ 0.55 µM); in the assay with Enterococcus faecalis, 0.1 µg/mL (≈ 0.275 µM); with Pseudomonas aeruginosa [8], 0.2 µg/mL (≈ 0.55 µM); in the assay on Klebsiella pneumoniae it was 0.2 µg/mL (≈ 0.55 µM). Moreover, the minimum inhibitory concentration (MIC) with Staphylococcus aureus [13] was 0.1 µg/mL (≈ 0.275 µM); with Escherichia coli [14], 0.2 µg/mL (≈ 0.55 µM); in the assay on Staphylococcus aureus [15], 0.025 µg/mL (≈ 0.0688 µM); in the assay on Streptococcus pneumoniae [16], 0.1 µg/mL (≈ 0.275 µM); with Escherichia coli [17] it was 0.2 µg/mL (≈ 0.55 µM). Moreover, the ED50 was 3.4 mg/kg in the assay on Streptococcus pyogenes [3], 4.7 mg/kg with Escherichia coli [4], 32 mg/kg in the assay with Streptococcus pyogenes [5] and 1.4 mg/kg with Escherichia coli [6]. In the assay with Mus musculus [9], this compound yielded an MTD of 100 mg/kg. In the assay listed under Mus musculus [10], this compound registered a No. of pos rxns of 0. In addition, in the assay listed under Mus musculus [11], the No effect dose is 100 mg/kg. Further, the PTD50 in the assay listed under Mus musculus [12] was greater than 100 mg/kg.

On to `CCNCC1CCN(c2c(F)cc3c(=O)c(C(=O)O)cn(C4CC4)c3c2F)C1` (configuration not stated) [PD-117558], for which the “Day of first positve reaction” value in the assay listed under Mus musculus [1] turned out to be 1. The ED50 stood at 0.5 mg/kg in the assay on Streptococcus pyogenes [3]; 59 mg/kg with Pseudomonas aeruginosa [18]; 4.2 mg/kg in the assay on Escherichia coli [4]; 1.9 mg/kg with Streptococcus pneumoniae [19]; 3.3 mg/kg in the assay on Streptococcus pneumoniae [20]; 1.8 mg/kg in the assay with Streptococcus pyogenes [5]. The ED50 in the assay with Escherichia coli [6] came out at 1 mg/kg; in the assay with Pseudomonas aeruginosa [21] it was 40 mg/kg. Also, the MIC against Enterobacter cloacae was 0.1 µg/mL (≈ 0.255 µM); in assay [7] it was 0.4 µg/mL (≈ 1.02 µM); in the assay with Enterococcus faecalis, 0.025 µg/mL (≈ 0.0639 µM); in the assay on Pseudomonas aeruginosa [8], 0.4 µg/mL (≈ 1.02 µM); with Klebsiella pneumoniae, 0.2 µg/mL (≈ 0.511 µM); in the assay with Staphylococcus aureus [13] it was 0.05 µg/mL (≈ 0.128 µM). For the same compound, the minimum inhibitory concentration (MIC) in the assay with Escherichia coli [14] came to 0.05 µg/mL (≈ 0.128 µM); in the assay on Staphylococcus aureus [15] it was 0.006 µg/mL (≈ 0.0153 µM); with Streptococcus pneumoniae [16], 0.025 µg/mL (≈ 0.0639 µM); with Escherichia coli [17], 0.013 µg/mL (≈ 0.0332 µM). The compound further displayed a maximum tolerated dose (MTD) with Mus musculus [9] of 30 mg/kg. Moreover, the No effect dose in the assay filed under Mus musculus [11] amounted to 30 mg/kg. Also, the PTD50 in the assay filed under Mus musculus [12] was less than 30 mg/kg. For the same compound, the “No. of pos rxns” value in the assay listed under Mus musculus [22] amounted to 5.

Take `NC1CCN(c2cc3c(cc2F)c(=O)c(C(=O)O)cn3C2CC2)C1` (configuration not stated): in the assay filed under Mus musculus [1], the “Day of first positve reaction” value is 0. The MIC was 0.1 µg/mL (≈ 0.302 µM) in the assay with Streptococcus pyogenes [2]; 0.025 µg/mL (≈ 0.0754 µM) against Enterobacter cloacae; 0.1 µg/mL (≈ 0.302 µM) in [7]; 0.1 µg/mL (≈ 0.302 µM) in the assay on Enterococcus faecalis; 0.1 µg/mL (≈ 0.302 µM) in the assay on Pseudomonas aeruginosa [8]; 0.05 µg/mL (≈ 0.151 µM) with Klebsiella pneumoniae. Moreover, the MIC in the assay with Staphylococcus aureus [13] came out at 0.1 µg/mL (≈ 0.302 µM); in the assay on Escherichia coli [14], 0.05 µg/mL (≈ 0.151 µM); with Staphylococcus aureus [15] it was 0.025 µg/mL (≈ 0.0754 µM); with Streptococcus pneumoniae [16], 0.05 µg/mL (≈ 0.151 µM); in the assay on Escherichia coli [17] it was 0.006 µg/mL (≈ 0.0181 µM). Also, the ED50 was 11 mg/kg with Streptococcus pyogenes [3]; 49 mg/kg in the assay with Pseudomonas aeruginosa [18]; 3.4 mg/kg with Escherichia coli [4]; 23 mg/kg in the assay with Streptococcus pneumoniae [19]; greater than 100 mg/kg in the assay with Streptococcus pneumoniae [20]; 97 mg/kg in the assay on Streptococcus pyogenes [5]. The ED50 with Escherichia coli [6] was 0.5 mg/kg; in the assay with Pseudomonas aeruginosa [21], 5.4 mg/kg. For the same compound, the maximal tolerated dose (MTD) with Mus musculus [9] is 300 mg/kg. The compound further returned a No effect dose in the assay listed under Mus musculus [11] of 300 mg/kg. Also, the PTD50 in the assay listed under Mus musculus [12] was greater than 300 mg/kg. Besides, in the assay listed under Mus musculus [22], the “No. of pos rxns” value came to 0.

Consider `CC1(CN)CCN(c2c(F)cc3c(=O)c(C(=O)O)cn(C4CC4)c3c2C(F)(F)F)C1` (configuration not stated), for which the “Day of first positve reaction” value in the assay filed under Mus musculus [1] was 0. For the same compound, the minimal inhibitory concentration (MIC) stood at 0.05 µg/mL (≈ 0.117 µM) in the assay with Streptococcus pyogenes [2]; 0.2 µg/mL (≈ 0.468 µM) in the assay on Enterobacter cloacae; 0.8 µg/mL (≈ 1.87 µM) in assay [7]; 0.2 µg/mL (≈ 0.468 µM) in the assay with Enterococcus faecalis; 3.1 µg/mL (≈ 7.25 µM) in the assay on Pseudomonas aeruginosa [8]; 0.4 µg/mL (≈ 0.936 µM) with Klebsiella pneumoniae. The minimum inhibitory concentration (MIC) in the assay on Staphylococcus aureus [13] turned out to be 0.05 µg/mL (≈ 0.117 µM); in the assay with Escherichia coli [14], 0.2 µg/mL (≈ 0.468 µM); in the assay with Staphylococcus aureus [15], 0.013 µg/mL (≈ 0.0304 µM); in the assay on Streptococcus pneumoniae [16], 0.05 µg/mL (≈ 0.117 µM); in the assay on Escherichia coli [17], 0.1 µg/mL (≈ 0.234 µM). Besides, the ED50 stood at 8.5 mg/kg in the assay on Escherichia coli [4], 0.4 mg/kg with Streptococcus pneumoniae [19], 1.1 mg/kg in the assay with Streptococcus pneumoniae [20] and 3.1 mg/kg with Escherichia coli [6]. Besides, in the assay with Mus musculus [9], the MTD amounted to 100 mg/kg. In the assay listed under Mus musculus [11], this compound gave a No effect dose of 100 mg/kg. In the assay listed under Mus musculus [12], this compound registered a PTD50 greater than 100 mg/kg. The “No. of pos rxns” value in the assay listed under Mus musculus [22] turned out to be 0.

In general, MIC refers to the smallest concentration in the dilution series that meets the test's criterion for growth inhibition. Broadly, the MTD is the largest dose that counted as tolerated. Read a high MTD as a wide tolerated range.
